From ChEMBL document CHEMBL4196230, “Design, Synthesis, and Blood-Brain Barrier Transport Study of Pyrilamine Derivatives as Histone Deacetylase Inhibitors” (ACS Med Chem Lett, 2018) come the findings set out here.

A value given as a limit tells only on which side of the number the result lay.

The IC50 is the midpoint of a concentration-inhibition curve. By inhibition is commonly meant the relative decrease from the control value, in per cent.

In one data set the target is Histone deacetylase 1 (Homo sapiens, UniProt Q13547). Description: Inhibition of recombinant human C-terminal FLAG/His-tagged HDAC1 expressed in baculovirus infected Sf9 insect cells using HDAC substrate 3 measured after 30 mins by fluorescence assay.
The target in data set [1] is Histone deacetylase 5 (Homo sapiens) (UniProt Q9UQL6). Description: Inhibition of human recombinant HDAC5 expressed in baculovirus infected insect cells at 30 uM using HDAC class 2a substrate measured after 30 mins by fluorescence assay relative to control.
The target in data set [2] is Histone deacetylase 3/Nuclear receptor corepressor 2 (HDAC3/NCoR2) (Homo sapiens, UniProt O15379). Description: Inhibition of human full length C-terminal His-tagged HDAC3/N-terminal GST-tagged human NCOR2 (395 to 489 residues) co-expressed in baculovirus infected Sf9 insect cells using HDAC substrate 3 measured after 30 mins by fluorescence assay.
The target of data set [3] is T1, Polyamine deacetylase HDAC10 (Homo sapiens, UniProt Q969S8).
T1 sequence (Q969S8 whole entry): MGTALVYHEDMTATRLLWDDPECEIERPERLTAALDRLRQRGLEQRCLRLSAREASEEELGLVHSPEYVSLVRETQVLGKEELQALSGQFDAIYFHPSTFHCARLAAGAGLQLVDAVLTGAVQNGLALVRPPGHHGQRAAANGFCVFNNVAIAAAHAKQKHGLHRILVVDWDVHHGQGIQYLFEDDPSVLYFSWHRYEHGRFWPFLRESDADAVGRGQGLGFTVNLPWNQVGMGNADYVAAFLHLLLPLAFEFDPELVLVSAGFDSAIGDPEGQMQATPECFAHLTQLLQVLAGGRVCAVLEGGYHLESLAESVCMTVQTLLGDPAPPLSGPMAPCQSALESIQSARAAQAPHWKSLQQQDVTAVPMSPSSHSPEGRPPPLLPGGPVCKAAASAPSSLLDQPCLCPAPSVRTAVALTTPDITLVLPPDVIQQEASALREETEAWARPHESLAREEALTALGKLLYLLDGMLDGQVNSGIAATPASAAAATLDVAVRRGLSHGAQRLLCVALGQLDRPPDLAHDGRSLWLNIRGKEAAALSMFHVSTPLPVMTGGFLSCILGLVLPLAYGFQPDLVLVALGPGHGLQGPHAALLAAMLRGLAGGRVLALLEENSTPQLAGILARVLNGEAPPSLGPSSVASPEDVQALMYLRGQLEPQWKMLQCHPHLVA
Description: Inhibition of human HDAC10 expressed in baculovirus infected Sf9 insect cells using HDAC substrate 3 measured after 30 mins by fluorescence assay.

Data set [4] concerns the target T2, Protein deacetylase HDAC6 (Homo sapiens) (UniProt Q9UBN7).
T2 sequence (whole entry): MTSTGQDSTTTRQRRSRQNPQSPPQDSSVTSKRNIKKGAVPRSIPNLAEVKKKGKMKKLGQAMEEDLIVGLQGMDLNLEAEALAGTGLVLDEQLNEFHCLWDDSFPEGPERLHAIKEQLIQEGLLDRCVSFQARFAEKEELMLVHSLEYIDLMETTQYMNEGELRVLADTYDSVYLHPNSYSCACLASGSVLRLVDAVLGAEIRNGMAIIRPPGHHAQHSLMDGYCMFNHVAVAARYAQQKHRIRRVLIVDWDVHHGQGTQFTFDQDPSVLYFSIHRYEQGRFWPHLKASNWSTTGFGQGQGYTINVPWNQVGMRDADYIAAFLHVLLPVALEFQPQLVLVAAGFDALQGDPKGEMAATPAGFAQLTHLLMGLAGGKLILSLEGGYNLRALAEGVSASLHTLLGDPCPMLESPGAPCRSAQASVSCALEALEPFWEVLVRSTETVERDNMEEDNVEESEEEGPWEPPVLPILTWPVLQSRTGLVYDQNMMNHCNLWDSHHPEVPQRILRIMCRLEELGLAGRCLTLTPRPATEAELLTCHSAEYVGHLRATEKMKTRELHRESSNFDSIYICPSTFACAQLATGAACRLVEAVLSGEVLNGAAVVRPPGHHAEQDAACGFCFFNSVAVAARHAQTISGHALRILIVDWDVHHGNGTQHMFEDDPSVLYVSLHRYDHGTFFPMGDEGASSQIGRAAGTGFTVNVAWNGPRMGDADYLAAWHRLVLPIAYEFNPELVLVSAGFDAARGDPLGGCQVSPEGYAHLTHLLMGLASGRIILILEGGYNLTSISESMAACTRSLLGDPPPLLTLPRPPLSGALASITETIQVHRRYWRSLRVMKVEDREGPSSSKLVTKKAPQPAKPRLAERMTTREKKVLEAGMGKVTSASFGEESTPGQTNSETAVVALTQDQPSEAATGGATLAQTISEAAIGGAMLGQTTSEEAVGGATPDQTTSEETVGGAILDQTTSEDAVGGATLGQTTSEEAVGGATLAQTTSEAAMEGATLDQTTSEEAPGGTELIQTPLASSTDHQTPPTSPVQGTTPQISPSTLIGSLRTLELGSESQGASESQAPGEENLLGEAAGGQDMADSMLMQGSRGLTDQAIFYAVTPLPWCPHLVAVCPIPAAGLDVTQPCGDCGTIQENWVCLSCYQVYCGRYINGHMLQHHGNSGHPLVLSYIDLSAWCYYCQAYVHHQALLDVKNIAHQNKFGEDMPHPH
Description: Inhibition of recombinant human HDAC6 expressed in baculovirus infected insect cells at 30 uM using HDAC substrate 3 measured after 30 mins by fluorescence assay relative to control.

For data set [5], the target named is T3, Histone deacetylase 8 (Homo sapiens) (UniProt Q9BY41).
T3 sequence (whole entry): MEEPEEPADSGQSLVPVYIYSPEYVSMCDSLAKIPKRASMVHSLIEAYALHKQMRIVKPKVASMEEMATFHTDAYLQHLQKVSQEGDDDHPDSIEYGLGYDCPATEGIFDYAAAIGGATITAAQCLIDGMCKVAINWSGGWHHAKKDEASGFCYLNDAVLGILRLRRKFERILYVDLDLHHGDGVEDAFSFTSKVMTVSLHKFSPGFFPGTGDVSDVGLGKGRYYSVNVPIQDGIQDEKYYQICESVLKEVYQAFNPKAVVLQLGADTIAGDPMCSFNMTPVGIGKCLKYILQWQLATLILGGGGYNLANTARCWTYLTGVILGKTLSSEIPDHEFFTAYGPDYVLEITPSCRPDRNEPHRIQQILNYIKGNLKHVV
Description: Inhibition of recombinant human full length C-terminal His-tagged HDAC8 expressed in baculovirus infected insect cells at 30 uM using HDAC class 2a substrate measured after 30 mins by fluorescence assay relative to control.

The target in data set [6] is Histone deacetylase 9 (Homo sapiens) (UniProt Q9UKV0). Description: Inhibition of recombinant human C-terminal His-tagged HDAC9 (604 to 1066 residues) expressed in baculovirus infected insect cells at 30 uM using HDAC class 2a substrate measured after 30 mins by fluorescence assay relative to control.
The nature of data set [7]: Substrate activity at PYSOCA in human CMEC/D3 cells assessed as transporter-mediated drug uptake clearance assessed per mg protein at 37degC. The class given is ADME, cell-based. In short, it runs like this: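 Uptake by hCMEC/D3 cells followed over time at 37 °C or 4 °C. Clearance was calculated from the initial linear slope, expressed per mg protein. Mean ± S.E., n = 4.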

Sequence of Histone deacetylase 5 (Homo sapiens) (Q9UQL6 whole entry, the tested form may be a part): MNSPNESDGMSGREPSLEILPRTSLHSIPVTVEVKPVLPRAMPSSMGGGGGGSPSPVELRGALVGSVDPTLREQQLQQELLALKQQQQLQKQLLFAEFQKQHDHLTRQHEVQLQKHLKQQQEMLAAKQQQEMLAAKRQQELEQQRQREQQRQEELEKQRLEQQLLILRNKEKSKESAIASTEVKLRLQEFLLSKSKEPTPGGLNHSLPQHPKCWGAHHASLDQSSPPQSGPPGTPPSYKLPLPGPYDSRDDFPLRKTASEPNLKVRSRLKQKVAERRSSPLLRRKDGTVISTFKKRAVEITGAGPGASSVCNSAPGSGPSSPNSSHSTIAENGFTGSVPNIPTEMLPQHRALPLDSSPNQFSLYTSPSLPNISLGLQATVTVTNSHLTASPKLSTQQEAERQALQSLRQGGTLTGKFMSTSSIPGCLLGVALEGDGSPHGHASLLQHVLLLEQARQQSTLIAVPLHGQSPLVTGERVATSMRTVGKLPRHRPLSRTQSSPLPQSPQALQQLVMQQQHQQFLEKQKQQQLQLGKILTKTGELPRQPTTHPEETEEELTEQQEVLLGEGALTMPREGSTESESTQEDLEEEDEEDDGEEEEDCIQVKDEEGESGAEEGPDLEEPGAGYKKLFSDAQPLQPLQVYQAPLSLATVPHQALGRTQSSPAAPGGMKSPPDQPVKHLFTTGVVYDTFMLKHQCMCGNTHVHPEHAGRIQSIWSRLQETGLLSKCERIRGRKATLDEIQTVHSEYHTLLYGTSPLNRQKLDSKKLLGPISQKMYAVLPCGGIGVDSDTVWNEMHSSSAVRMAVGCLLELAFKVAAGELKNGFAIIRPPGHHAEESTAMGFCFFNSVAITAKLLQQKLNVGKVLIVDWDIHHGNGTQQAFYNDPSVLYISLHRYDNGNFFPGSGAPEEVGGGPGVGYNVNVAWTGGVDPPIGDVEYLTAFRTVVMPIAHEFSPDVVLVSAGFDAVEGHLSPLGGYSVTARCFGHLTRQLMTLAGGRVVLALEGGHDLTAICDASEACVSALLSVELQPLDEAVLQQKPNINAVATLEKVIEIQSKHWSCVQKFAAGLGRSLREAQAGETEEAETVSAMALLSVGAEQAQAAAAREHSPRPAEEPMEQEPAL
Sequence of Histone deacetylase 1 (Q13547 whole entry): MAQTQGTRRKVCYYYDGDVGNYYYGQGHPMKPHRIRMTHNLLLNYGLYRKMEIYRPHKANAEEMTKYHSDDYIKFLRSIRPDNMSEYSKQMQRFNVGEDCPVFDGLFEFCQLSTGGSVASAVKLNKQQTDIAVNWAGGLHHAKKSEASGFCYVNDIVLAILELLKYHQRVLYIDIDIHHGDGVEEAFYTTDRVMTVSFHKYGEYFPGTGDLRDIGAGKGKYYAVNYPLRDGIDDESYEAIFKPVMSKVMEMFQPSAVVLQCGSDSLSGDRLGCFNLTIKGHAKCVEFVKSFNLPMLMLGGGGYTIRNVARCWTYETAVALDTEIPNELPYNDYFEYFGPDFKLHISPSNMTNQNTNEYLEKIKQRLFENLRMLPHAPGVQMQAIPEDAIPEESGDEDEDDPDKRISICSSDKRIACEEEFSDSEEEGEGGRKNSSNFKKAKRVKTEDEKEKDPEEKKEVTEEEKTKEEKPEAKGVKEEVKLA
Sequence of Histone deacetylase 3/Nuclear receptor corepressor 2 (HDAC3/NCoR2) (O15379 whole entry, the tested form may be a part): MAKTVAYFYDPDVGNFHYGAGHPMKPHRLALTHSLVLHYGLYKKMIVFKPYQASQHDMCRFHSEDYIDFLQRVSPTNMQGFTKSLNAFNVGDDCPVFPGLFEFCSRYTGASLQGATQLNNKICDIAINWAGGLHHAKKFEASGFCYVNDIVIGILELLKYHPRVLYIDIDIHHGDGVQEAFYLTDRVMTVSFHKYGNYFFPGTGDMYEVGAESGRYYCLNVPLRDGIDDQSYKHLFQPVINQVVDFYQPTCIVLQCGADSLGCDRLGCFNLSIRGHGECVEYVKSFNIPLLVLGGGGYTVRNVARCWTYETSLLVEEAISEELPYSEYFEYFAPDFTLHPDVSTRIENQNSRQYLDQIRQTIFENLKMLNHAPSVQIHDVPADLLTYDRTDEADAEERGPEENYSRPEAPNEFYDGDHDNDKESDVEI
Sequence of Histone deacetylase 3/Nuclear receptor corepressor 2 (HDAC3/NCoR2) (Q9Y618 whole entry, further chain, the tested form may be a part): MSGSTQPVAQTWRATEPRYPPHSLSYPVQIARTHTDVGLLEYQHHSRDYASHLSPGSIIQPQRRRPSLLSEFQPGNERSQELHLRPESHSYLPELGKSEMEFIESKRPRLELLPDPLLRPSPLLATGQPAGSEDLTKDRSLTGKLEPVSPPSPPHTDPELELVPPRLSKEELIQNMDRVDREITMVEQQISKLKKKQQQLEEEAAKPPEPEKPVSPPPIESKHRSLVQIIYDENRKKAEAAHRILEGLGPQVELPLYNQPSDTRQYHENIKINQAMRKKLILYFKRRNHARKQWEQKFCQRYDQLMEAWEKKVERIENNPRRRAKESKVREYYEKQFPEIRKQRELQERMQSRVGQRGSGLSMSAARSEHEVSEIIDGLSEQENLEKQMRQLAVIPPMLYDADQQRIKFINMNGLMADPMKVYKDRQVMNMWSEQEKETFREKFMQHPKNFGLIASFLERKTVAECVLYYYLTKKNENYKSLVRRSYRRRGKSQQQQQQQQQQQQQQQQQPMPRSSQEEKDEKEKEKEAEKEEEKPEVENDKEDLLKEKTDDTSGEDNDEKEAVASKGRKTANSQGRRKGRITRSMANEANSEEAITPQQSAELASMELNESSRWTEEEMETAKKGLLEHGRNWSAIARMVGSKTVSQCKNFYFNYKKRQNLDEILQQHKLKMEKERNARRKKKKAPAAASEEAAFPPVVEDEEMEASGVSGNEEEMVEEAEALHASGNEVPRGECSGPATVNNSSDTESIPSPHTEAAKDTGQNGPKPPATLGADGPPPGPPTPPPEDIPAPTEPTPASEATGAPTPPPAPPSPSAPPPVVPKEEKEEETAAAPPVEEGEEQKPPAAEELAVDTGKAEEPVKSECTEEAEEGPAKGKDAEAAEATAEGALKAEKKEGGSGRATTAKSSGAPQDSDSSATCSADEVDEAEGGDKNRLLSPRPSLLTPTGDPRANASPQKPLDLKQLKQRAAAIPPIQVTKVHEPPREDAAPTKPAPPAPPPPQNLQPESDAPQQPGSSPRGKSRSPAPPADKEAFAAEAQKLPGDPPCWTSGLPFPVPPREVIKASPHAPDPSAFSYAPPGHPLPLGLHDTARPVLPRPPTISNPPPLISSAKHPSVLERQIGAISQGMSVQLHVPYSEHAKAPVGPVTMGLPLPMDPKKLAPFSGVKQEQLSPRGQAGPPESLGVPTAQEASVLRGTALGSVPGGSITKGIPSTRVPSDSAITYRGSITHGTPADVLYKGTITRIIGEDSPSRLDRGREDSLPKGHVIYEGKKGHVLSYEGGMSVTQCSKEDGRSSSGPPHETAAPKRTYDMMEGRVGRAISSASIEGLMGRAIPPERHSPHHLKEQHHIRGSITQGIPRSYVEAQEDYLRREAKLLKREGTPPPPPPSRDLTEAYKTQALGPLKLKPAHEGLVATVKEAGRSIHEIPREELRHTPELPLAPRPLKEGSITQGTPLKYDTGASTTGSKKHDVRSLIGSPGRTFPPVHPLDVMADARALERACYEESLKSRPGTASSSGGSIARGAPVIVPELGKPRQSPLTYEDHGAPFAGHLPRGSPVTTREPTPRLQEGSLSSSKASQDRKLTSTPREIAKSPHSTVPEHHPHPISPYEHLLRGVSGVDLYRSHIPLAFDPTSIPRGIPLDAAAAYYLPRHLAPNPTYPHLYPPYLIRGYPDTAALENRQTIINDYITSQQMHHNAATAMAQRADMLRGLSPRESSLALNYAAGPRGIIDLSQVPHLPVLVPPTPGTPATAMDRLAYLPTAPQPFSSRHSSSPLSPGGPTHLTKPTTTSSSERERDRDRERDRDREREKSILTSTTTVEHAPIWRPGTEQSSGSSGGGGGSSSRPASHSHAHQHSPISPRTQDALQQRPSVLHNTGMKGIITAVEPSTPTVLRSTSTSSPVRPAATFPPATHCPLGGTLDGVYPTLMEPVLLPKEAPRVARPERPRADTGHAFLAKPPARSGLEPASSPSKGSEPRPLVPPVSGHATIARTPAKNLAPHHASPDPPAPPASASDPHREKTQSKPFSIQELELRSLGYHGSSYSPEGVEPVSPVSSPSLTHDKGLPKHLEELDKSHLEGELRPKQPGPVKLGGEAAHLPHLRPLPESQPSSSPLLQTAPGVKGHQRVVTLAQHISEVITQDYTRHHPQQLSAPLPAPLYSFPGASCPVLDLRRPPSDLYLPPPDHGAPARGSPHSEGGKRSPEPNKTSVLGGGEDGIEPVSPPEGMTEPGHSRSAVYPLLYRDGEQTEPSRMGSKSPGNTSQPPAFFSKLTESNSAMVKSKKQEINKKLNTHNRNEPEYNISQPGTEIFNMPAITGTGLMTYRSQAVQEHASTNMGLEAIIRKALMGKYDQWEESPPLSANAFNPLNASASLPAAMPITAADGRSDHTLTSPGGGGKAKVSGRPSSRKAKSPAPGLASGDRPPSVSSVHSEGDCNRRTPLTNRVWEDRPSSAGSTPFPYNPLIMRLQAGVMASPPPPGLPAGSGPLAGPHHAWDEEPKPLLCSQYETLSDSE

In the case of `COc1ccc(CN(CCN(C)C)c2ccc(C(=O)Nc3ccccc3N)cn2)cc1`, the IC50 at Histone deacetylase 1 was 1.5 µM; in data set [2], 12 µM; in data set [3], 15.5 µM. The inhibition in data set [1], in data set [4], in data set [5] and in data set [6] was less than 10% each time. In addition, the CL in data set [7] is 107 µL/min.
